Bioassay records from PubChem BioAssay.
Env fusion inh: inhibitors of HIV Env-mediated cell fusion. HeLa-JRFL Env/CEM21 cell fusion, luciferase. inhibition, % at 12.3 µM. actives 1.1% (n = 360,000);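 active = mean replicate inhibition score of at least 50 and every replicate individually at or above 50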
INS-1E GSIS act: GLuc luminescence reporter in INS-1E cells, primary screen for activators of glucose-dependent secretion of insulin | INS-1E GLuc reporter insulin secretion, 2-3 h | activation, % at 16.6 µM | actives 0.61% (n = 370,000);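 active = lowest replicate activation of at least 40%, so every replicate reaches that level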
Cneo AK release: Cryptococcus neoformans lysis via adenylate kinase release. C. neoformans lysis, adenylate kinase release luminescence, 4 h; normalised: neutral wells 0, clomiphene wells 100. lysis activity, % at 15 µM. actives 0.2% (n = 360,000). AID 651654;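 active = mean lysis activity across replicates of at least 80%, whatever share of replicates individually reach that level; inactive = mean lysis activity below 80%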
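Assay system: log-phase C. neoformans yeast / Quantity: yeast cell density of 5 × 10^6 cells/mL / Medium: fresh YPD growth medium / Compound: single dose / Timing: static 4 h at 37 °C with compound, 1 h detection / Measured by: adenylate kinase release luminescence / Read-out: lysis from increased AK signal / Benchmarks: Clomiphene as positive lysis control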
miR-122 sensor: inhibitors of miR-122 in Huh7 cells; actives 0.3% (n = 340,000); activation (reporter increase), % at 12.5 µM; Huh7 miR-122 Renilla luciferase sensor, 48 h; neutral wells = 0, positive control = 100; AID 602342;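 active = mean replicate activation score at least 90 and every replicate individually at or above 90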;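 note: higher luciferase means less miR-122 activity so hits act as miR-122 inhibitors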
Rtt109 Vps75: inhibitors of Candida albicans Rtt109/Vps75 histone acetyltransferase; Q5AAJ8; purified Rtt109/Vps75, ThioGlo CoA-SH fluorescence, 4 h; inhibition, % at 34.9 µM; actives 0.16% (n = 330,000); AID 540336;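 active = inhibition of at least 50% in every replicate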
dFosB act-1: activators of mouse delta FosB homodimer; P13346; actives 0.99% (n = 340,000); activation, % at 25 µM; purified delta FosB, TAMRA-CDK5 oligo fluorescence polarization; percent of positive-control signal above neutral wells; AID 493131;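 active = mean activation above about 17%, with every replicate also reaching it, limit read from the data, passing the limit was not always enough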
Target sequence (P13346 whole entry, looked up): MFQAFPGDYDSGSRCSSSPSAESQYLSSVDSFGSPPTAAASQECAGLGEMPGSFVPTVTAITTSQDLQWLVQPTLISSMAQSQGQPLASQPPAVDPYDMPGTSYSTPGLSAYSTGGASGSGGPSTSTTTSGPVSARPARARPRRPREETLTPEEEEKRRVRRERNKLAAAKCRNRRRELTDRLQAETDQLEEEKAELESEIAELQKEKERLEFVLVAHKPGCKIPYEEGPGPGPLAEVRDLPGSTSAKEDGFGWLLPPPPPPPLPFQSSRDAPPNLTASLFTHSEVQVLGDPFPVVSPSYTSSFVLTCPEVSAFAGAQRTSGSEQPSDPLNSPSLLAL
dFosB act-2: delta FosB (mouse) homodimer activation; AID 588690; activation, % at 24.9 µM; shares compounds with dFosB act-1; 2,400 tested, under 10 active; purified delta FosB, TAMRA-CDK5 oligo fluorescence polarization; normalised: neutral wells 0, positive control 100;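 active = highest replicate activation at or above 34% and every replicate reaching that threshold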;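 note: higher polarization means more probe DNA bound by delta FosB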
Of the large screens only hits and unclear results are named; the others gave an inactive call (follow-up assays come after a bar, where shown). A selection: hits, their analogues and other compounds. The true share with any hit is near 2.4%.

CC1CCCC(NS(=O)(=O)c2cc(Br)cnc2N)C1C (configuration not stated)	none (no result: miR-122 sensor)
CN(C)CCCN1C(=O)c2cccc3c(Br)ccc(c23)C1=O	dFosB act-1 31.8 (no result: Cneo AK release, miR-122 sensor) | dFosB act-2 inactive
CCC(C)c1ccc(S(=O)(=O)N2CCN(S(=O)(=O)c3ccc(NC(C)=O)cc3)CC2)cc1 (configuration not stated)	dFosB act-1 80.5 | dFosB act-2 inactive
Cc1cccc(-n2ncc3c(=O)[nH]c(SCC(=O)N4CC(=O)Nc5ccccc54)nc32)c1	dFosB act-1 47 (no result: Env fusion inh, miR-122 sensor) | dFosB act-2 inactive
C[C@H]1CC=CC[C@@H](c2ccc3c(c2)OCO3)NC(=O)[C@H](Cc2ccccc2)N(C)C(=O)c2ccccc2O1 (mixture of isomers)	none (no result: Env fusion inh, Cneo AK release, miR-122 sensor, Rtt109 Vps75, dFosB act-1)
Cc1ccc(S(=O)(=O)Nc2ccc3c(c2)C(=O)N([C@@H](C)CO)C[C@@H](C)[C@@H](CN(C)C(=O)NC2CCCCC2)O3)cc1	none (no result: Env fusion inh, Rtt109 Vps75, dFosB act-1)
O=C(/C=C/c1ccccc1)Nc1nc(-c2ccncc2)cs1	dFosB act-1 16.7 | dFosB act-2 inactive
O=C(COC(=O)c1cc(=O)[nH]c2ccccc12)NCc1ccc(Cl)cc1	dFosB act-1 57.0 (no result: Env fusion inh) | dFosB act-2 inactive
CC(C)NC(=O)Nc1ccc2c(c1)C(=O)N([C@H](C)CO)C[C@H](C)[C@H](CN(C)Cc1ccc(-c3ccccc3)cc1)O2	none (no result: Rtt109 Vps75, dFosB act-1)
O=C(Nc1ccc2c(c1)[C@@H]1C[C@@H](CC(=O)N3CCc4ccccc4C3)O[C@H](CO)[C@@H]1O2)NC1CCCC1	none (no result: Rtt109 Vps75, dFosB act-1)
CS(=O)(=O)Nc1ccc2c(c1)[C@H]1C[C@H](CC(=O)NCC(F)(F)F)O[C@H](CO)[C@H]1O2	none (no result: Rtt109 Vps75, dFosB act-1)
CCOc1ccc(CNC(=O)C2CCN(c3nnc(C)c4c(C)n(-c5ccc(C)cc5)nc34)CC2)cc1	dFosB act-1 78 | dFosB act-2 inactive
O=C(Nc1cnccn1)Nc1ccc(Cl)cc1Cl	dFosB act-1 33.7 | dFosB act-2 inactive
COc1ccc(/C=C/C(=O)NC(=S)NNC(=O)[C@H]2C[C@@H]2c2ccccc2)cc1OC	dFosB act-1 71.2 | dFosB act-2 inactive
CN(C)CCCN(Cc1ccccc1)C(=S)Nc1cccc(C(F)(F)F)c1	none (no result: Cneo AK release)
CCCN(C)C[C@@H]1OCCCC[C@H](C)Oc2ccc(N(C)C)cc2C(=O)N([C@H](C)CO)C[C@@H]1C	none (no result: Rtt109 Vps75, dFosB act-1)
C[C@@H]1CN([C@@H](C)CO)S(=O)(=O)c2ccc(-c3ccc(F)cc3)cc2O[C@@H]1CN(C)C(=O)Nc1ccc(F)cc1	none (no result: Cneo AK release, Rtt109 Vps75, dFosB act-1)
CCOc1ccc(-c2c(C(=O)N/N=C/c3cccc(Br)c3)nnn2-c2nonc2N)cc1	dFosB act-1 54.5 | dFosB act-2 inactive
CCN1C[C@@H]2[C@@H]3C(=O)N(Cc4ccccc4)C(=O)[C@@H]3[C@](Cc3ccccc3)(C1=O)N2C(=O)c1ccc(C(C)(C)C)cc1	none (no result: miR-122 sensor)
CCOc1ccc2c(C)nc(NC3=NC(C)(C)C=C(C)N3)nc2c1	Rtt109 Vps75 inconclusive, dFosB act-1 26 (no result: INS-1E GSIS act) | dFosB act-2 inconclusive
CC(=O)N1CCN(c2ccccc2NC(=O)COc2ccc(Cl)cc2Cl)CC1	none (no result: Env fusion inh, INS-1E GSIS act)
COc1ccc2c3c([nH]c2c1)[C@H](CO)N(C(=O)NC(C)C)CC31CN(C(=O)NC2CCCC2)C1	none (no result: Env fusion inh, Cneo AK release, miR-122 sensor, Rtt109 Vps75, dFosB act-1)
O=C(COC(=O)c1cc(Cl)ccc1O)NC(=O)NCc1ccccc1	dFosB act-1 24.1 (no result: miR-122 sensor) | dFosB act-2 inactive
COc1ccc(S(=O)(=O)N(C)C[C@@H]2OCCCC[C@H](C)Oc3ccc(NC(=O)Nc4c(C)noc4C)cc3C(=O)N([C@@H](C)CO)C[C@H]2C)cc1	none (no result: Rtt109 Vps75, dFosB act-1)
O=C(CN1C(=O)NC2(CCc3ccccc3C2)C1=O)Nc1ccc(Cl)cc1F (configuration not stated)	dFosB act-1 40 (no result: Cneo AK release, miR-122 sensor) | dFosB act-2 inactive
O=C(CSCC(=O)Nc1cccc2ccccc12)Nc1cccc2ccccc12	Env fusion inh 71.3, dFosB act-1 49.3 | dFosB act-2 inactive
CNC(=S)Nc1cc(C(F)(F)F)ccc1Cl	none (no result: Cneo AK release, miR-122 sensor)
C[C@H]1CCCCO[C@H](CN(C)CC2CCCCC2)[C@@H](C)CN([C@@H](C)CO)C(=O)c2cc(NS(=O)(=O)c3ccccc3)ccc2O1	none (no result: Rtt109 Vps75, dFosB act-1)
COc1ccc2c3c([nH]c2c1)[C@@H](CO)N(C(=O)Nc1ccc(F)cc1)CC31CN(C(=O)c2ccccc2F)C1	none (no result: Env fusion inh, Cneo AK release, miR-122 sensor, Rtt109 Vps75, dFosB act-1)
